“And” between values parts separate entries of the source, which are not always exact repeats. Equal entries are not always repeated.
How the values were obtained:
[1] = biological target: Opioid receptors; mu & delta (Homo sapiens) (UniProt P41143+P35372); assay: Selectivity ratio of Opioid receptor mu 1 to Opioid receptor delta 1; format: protein assay
[2] = Selectivity ratio towards Opioid receptor kappa 1 to Opioid receptor delta 1
Mu-type opioid receptor [3] = biological target: T1, Mu-type opioid receptor (Homo sapiens, UniProt P35372); assay: Binding affinity towards recombinant human Opioid receptor mu 1 transfected in to CHO cells for the displacement of [3H]DAMGO (mu); format: cell-based
Summary of the method: (§1)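 Radioligand displacement (Ki) at cloned human opioid receptors expressed in CHO cells. Radioligands: [3H]DAMGO for mu, [3H]Cl-DPDPE for delta, [3H]U69593 for kappa.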

[4] = biological target: T2, Delta-type opioid receptor (Homo sapiens, UniProt P41143); assay: Binding affinity towards recombinant human Opioid receptor delta 1 transfected in to CHO cells for the displacement of [3H]Cl-DPDPE (delta); format: cell-based; summary of the method: as §1
[5] = biological target: T3, Kappa-type opioid receptor (Homo sapiens, UniProt P41145); assay: Binding affinity towards recombinant human Opioid receptor kappa 1 transfected in to CHO cells for the displacement of [3H]U-69593; format: cell-based; summary of the method: as §1
[6] = biological target: T3, Kappa-type opioid receptor; assay: The antagonistic activity of compound was tested in [35S]GTP-gamma-S, Recombinant Human Opioid receptor kappa 1 transfected in to CHO cells for the displacement of [3H]U-69593; format: functional, cell-based
Summary of the method: (§2)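 [35S]GTPγS binding in CHO cells expressing cloned human opioid receptors. Antagonist affinity (Ke) was derived from the compound's blockade of a standard agonist: DAMGO at mu, Cl-DPDPE at delta, U69593 at kappa.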

Mu-type opioid receptor [7] = biological target: T1, Mu-type opioid receptor; assay: The antagonistic activity tested in [35S]-GTP-gamma S Recombinant Human Opioid receptor mu 1 transfected in to CHO cells for the displacement of [3H]DAMGO (mu); format: functional, cell-based; summary of the method: as §2
[8] = biological target: T2, Delta-type opioid receptor; assay: Partial agonist activity tested in [35S]GTP-gamma-S, Recombinant Human Opioid receptor delta 1 transfected in to CHO cells for the displacement of [3H]Cl-DPDPE (delta); format: functional, cell-based
[9] = biological target: T2, Delta-type opioid receptor; assay: The antagonistic activity tested in [35S]GTP-gamma-S, Recombinant Human Opioid receptor delta 1 transfected in to CHO cells for the displacement of [3H]Cl-DPDPE (delta); format: functional, cell-based; summary of the method: as §2
[10] = biological target: T2, Delta-type opioid receptor; assay: Binding affinity towards recombinant humanOpioid receptor delta 1 transfected in to CHO cells for the displacement of [3H]Cl-DPDPE (delta); format: cell-based; summary of the method: as §1
[11] = biological target: T3, Kappa-type opioid receptor; assay: Binding affinity towards recombinant human Opioid receptor kappa 1 transfected in to CHO cells for the displacement of […]; format: cell-based; summary of the method: as §1
Mu-type opioid receptor [12] = biological target: T1, Mu-type opioid receptor; assay: Selectivity ratio Opioid receptor mu 1 to Opioid receptor delta 1
Mu-type opioid receptor [13] = biological target: T1, Mu-type opioid receptor; assay: The partial agonist activity tested in [35S]-GTP-gamma S Recombinant Human Opioid receptor mu 1 transfected in to CHO cells for the displacement of [3H]-DAMGO (mu); format: functional, cell-based
[14] = biological target: T2, Delta-type opioid receptor; assay: The antagonistic activity tested in [35S]GTP-gamma-S, Recombinant Human Opioid receptor delta 1 in to CHO cells for the displacement of [3H]Cl-DPDPE (delta); format: functional, cell-based; summary of the method: as §2

T1 sequence (P35372 whole entry): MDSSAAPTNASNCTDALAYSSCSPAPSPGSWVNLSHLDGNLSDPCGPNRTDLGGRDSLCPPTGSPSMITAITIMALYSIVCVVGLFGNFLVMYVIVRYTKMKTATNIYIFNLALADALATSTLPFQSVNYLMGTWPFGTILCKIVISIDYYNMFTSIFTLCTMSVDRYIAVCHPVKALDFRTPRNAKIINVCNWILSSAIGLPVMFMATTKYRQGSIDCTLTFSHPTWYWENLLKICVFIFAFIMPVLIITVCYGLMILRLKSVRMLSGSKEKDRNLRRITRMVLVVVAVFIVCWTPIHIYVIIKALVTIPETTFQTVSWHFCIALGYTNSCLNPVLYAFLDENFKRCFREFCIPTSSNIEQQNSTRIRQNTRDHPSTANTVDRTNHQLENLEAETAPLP
Chain of Opioid receptors; mu & delta (Homo sapiens) (P35372 whole entry, looked up): as the sequence (P35372 whole entry) above
Chain of Opioid receptors; mu & delta (Homo sapiens) (P41143 whole entry, looked up): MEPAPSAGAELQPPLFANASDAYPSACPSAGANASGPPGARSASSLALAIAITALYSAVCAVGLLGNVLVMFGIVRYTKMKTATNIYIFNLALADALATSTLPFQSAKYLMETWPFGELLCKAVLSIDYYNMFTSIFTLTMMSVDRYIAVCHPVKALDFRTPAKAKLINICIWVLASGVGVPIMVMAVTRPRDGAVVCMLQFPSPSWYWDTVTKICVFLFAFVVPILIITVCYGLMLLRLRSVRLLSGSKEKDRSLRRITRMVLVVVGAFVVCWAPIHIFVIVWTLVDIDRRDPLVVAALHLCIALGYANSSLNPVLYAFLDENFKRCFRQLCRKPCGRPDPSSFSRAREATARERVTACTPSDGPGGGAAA
T2 sequence (P41143 whole entry): as the sequence (P41143 whole entry, looked up) above
T3 sequence (P41145 whole entry): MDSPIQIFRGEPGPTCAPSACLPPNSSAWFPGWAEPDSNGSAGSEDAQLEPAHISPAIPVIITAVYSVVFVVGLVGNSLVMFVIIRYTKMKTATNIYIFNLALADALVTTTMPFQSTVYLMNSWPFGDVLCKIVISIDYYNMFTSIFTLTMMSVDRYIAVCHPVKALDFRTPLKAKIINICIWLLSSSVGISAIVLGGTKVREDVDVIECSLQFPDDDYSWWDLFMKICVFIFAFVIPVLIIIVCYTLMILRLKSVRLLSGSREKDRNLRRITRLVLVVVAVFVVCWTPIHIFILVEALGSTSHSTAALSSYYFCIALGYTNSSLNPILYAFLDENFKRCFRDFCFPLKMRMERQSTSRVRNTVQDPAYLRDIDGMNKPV

| Compound | Ratio [1] | Ratio [2] | Ki (Mu-type opioid receptor [3]) [nM] | Ki [4] [nM] | Ki [5] [nM] | Ke [6] [nM] | Ke (Mu-type opioid receptor [7]) [nM] | EC50 [8] [nM] | Ke [9] [nM] | Ki [10] [nM] | Ki [11] [nM] | Ratio (Mu-type opioid receptor [12]) | EC50 (Mu-type opioid receptor [13]) [nM] | Ke [14] [nM] |
| --- | --- | --- | --- | --- | --- | --- | --- | --- | --- | --- | --- | --- | --- | --- |
| COc1ccc2c3c1O[C@H]1c4c(c(-c5ccccc5)cn4Cc4ccccc4)C[C@@]4(O)C(C2)N(C)CC[C@]314 | > 31 | > 31 | > 10000 | 322 | > 10000 |  |  |  |  |  |  |  |  |  |
| CN1CC[C@]23c4c5ccc(O)c4O[C@H]2c2c(c(-c4ccccc4)cn2Cc2ccccc2)C[C@@]3(O)C1C5 | 0.43 | 1.6 | 49.5 | 116 | 187 | 1160 | 14.1 | 55.2 |  |  |  |  |  |  |
| Oc1ccc2c3c1O[C@H]1c4[nH]c5ccccc5c4C[C@@]4(O)[C@@H](C2)N(CC2CC2)CC[C@]314 |  |  |  |  |  | 4.95 | 4.26 |  | 0.11 |  |  |  |  |  |
| Oc1ccc2c3c1O[C@H]1c4c(c(-c5ccccc5)cn4Cc4ccccc4)C[C@@]4(O)C(C2)N(CC2CC2)CC[C@]314 |  |  | 16.8 |  |  |  |  |  |  | 13.7 | 120 |  |  |  |
| CCCN1CC[C@]23c4c5ccc(O)c4O[C@H]2c2c(c(-c4ccccc4)cn2Cc2ccccc2)C[C@@]3(O)C1C5 |  |  | 40.1 | 21.2 |  | 210 | 45.3 |  | 6.4 |  | 191 |  |  |  |
| Cc1ccc(-c2cn(Cc3ccccc3)c3c2C[C@@]2(O)C4Cc5ccc(O)c6c5[C@@]2(CCN4CC2CC2)[C@H]3O6)cc1 |  |  | 77.9 | 23.5 |  | 61.1 |  |  |  |  | 108 | 3.3 | 1360 | 2.37 |
| Cc1c(-c2ccccc2)c2c(n1Cc1ccccc1)[C@@H]1Oc3c(O)ccc4c3[C@@]13CCN(CC1CC1)C(C4)[C@]3(O)C2 | 3 and 5 |  | 52.7 | 17.3 |  | 306 | 17.7 |  | 3.68 |  | 183 |  |  |  |

Source: ChEMBL document CHEMBL1135445, “4'-Arylpyrrolomorphinans: effect of a pyrrolo-N-benzyl substituent in enhancing delta-opioid antagonist activity” (J Med Chem, 2002)
